Values after ≈ are worked out from the molar mass of the structure shown.
Key:
Liver = assay: Intrinsic clearance in mouse liver microsomes assessed per mg of protein; format: ADME; set-up: unit not given here
Outline: (§1)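 Stability assessed in human, rat and mouse liver microsomes; intrinsic clearance expressed per mg microsomal protein.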

[1] = Lipophilicity, log P of the compound at pH 7; format: physicochemical; conditions: buffer
[2] = Aqueous solubility of the compound; format: physicochemical
[3] = Permeability from apical to basolateral side in human Caco2 cells; format: ADME, cell-based; conditions: Caco-2, read-out: permeability
Liver microsome [4] = assay: Intrinsic clearance in human liver microsomes assessed per mg of protein; format: ADME; set-up: unit not given here; outline: as §1
[5] = Permeability from basolateral to apical side in human Caco2 cells; format: ADME, cell-based; conditions: Caco-2, read-out: permeability
Liver microsome [6] = assay: Intrinsic clearance in rat liver microsomes assessed per mg of protein; format: ADME; set-up: unit not given here; outline: as §1
[7] = target: T1, Kynurenine 3-monooxygenase (Homo sapiens, UniProt O15229); assay: Inhibition of human KMO assessed as conversion of kynurenine to 3-hydroxykynurenine by LC-MS/MS analysis
T1 sequence (O15229 whole entry): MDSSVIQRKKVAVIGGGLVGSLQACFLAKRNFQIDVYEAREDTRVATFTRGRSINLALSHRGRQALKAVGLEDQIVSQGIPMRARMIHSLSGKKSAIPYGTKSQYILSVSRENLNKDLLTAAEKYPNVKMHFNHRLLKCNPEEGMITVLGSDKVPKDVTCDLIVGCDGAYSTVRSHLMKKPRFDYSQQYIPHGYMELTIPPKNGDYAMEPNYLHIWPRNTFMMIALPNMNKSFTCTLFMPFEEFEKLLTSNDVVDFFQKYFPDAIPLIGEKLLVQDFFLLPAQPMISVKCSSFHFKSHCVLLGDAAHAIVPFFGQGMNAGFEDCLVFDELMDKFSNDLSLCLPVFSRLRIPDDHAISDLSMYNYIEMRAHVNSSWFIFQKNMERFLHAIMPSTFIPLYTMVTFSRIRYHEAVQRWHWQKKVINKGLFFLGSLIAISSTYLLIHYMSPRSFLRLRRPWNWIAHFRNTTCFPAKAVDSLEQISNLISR

[8] = target: T2, Kynurenine 3-monooxygenase (Rattus norvegicus, UniProt O88867); assay: Inhibition of rat KMO assessed as conversion of kynurenine to 3-hydroxykynurenine by LC-MS/MS analysis
T2 sequence (O88867 whole entry): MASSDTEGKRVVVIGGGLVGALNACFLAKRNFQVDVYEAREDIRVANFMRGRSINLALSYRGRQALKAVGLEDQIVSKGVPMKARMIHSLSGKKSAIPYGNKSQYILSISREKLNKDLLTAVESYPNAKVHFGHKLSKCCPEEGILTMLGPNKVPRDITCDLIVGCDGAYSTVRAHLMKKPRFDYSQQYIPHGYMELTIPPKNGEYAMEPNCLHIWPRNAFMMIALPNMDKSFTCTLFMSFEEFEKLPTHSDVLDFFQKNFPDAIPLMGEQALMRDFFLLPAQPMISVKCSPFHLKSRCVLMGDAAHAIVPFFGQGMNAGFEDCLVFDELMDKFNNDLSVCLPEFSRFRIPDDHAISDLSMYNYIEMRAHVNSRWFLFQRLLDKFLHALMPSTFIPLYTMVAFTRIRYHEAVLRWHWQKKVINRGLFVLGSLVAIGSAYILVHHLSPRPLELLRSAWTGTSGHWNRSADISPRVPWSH
Outline: (§2)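 Mitochondrial fractions from mouse or rat liver tissue used as KMO source. Conversion of kynurenine to 3-hydroxykynurenine quantified by LC-MS/MS; IC50 averaged from triplicate tests.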

[9] = target: T2, Kynurenine 3-monooxygenase; assay: Inhibition of KMO in rat microglia cells; format: cell-based
Outline: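 Freshly isolated neonatal rat microglial cultures, induced to express KMO by a pro-inflammatory protocol. Exogenous KYN added; conversion to 3-HK monitored by mass spectrometry.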

[10] = target: Kynurenine 3-monooxygenase (Mus musculus, UniProt Q91WN4); assay: Inhibition of mouse KMO assessed as conversion of kynurenine to 3-hydroxykynurenine by LC-MS/MS analysis; outline: as §2
Chain of Kynurenine 3-monooxygenase (Mus musculus, UniProt Q91WN4) (Q91WN4 whole entry): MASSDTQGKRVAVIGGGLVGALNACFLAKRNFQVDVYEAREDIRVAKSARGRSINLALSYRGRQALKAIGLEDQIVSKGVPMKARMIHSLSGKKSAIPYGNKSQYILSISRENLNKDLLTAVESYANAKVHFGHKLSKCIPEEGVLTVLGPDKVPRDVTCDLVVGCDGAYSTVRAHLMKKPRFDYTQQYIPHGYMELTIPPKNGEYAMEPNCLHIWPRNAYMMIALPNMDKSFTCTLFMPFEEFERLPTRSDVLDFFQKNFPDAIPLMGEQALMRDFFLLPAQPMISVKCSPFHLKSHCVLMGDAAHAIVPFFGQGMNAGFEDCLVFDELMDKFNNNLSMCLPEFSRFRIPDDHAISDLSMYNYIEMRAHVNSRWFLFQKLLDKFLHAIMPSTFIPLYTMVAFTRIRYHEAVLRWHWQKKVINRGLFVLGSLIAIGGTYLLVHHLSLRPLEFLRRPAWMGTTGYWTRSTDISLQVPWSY

[11] = target: T1, Kynurenine 3-monooxygenase; assay: Inhibition of KMO (unknown origin)
[12] = target: T1, Kynurenine 3-monooxygenase; assay: Inhibition of KMO in human PBMC
[13] = target: T1, Kynurenine 3-monooxygenase; assay: Inhibition of human KMO transfected in CHO cells assessed as conversion of kynurenine to 3-hydroxykynurenine by LC-MS/MS analysis; format: cell-based

Compound: CC(C)Oc1ccc(-c2cc(C(=O)O)ncn2)cc1Cl
- CLH (Liver): < 0.02
- logD [1]: 1.28
- solubility [2]: > 1000 µg/mL
- Papp A→B [3]: 16.5 ×10⁻⁶ cm/s
- CLH (Liver microsome [4]): < 0.02
- Papp B→A [5]: 21.2 ×10⁻⁶ cm/s
- CLH (Liver microsome [6]): < 0.02

Compound: Cn1ccn(-c2cc(-c3ccc(Cl)c(Cl)c3)ncn2)c1=O
- IC50 [7]: > 10000 nM

Compound: O=C(O)c1cc(-c2cccc(Cl)c2)ncn1
- logD [1]: 0.12

Compound: CC(=O)Nc1cc(-c2ccc(Cl)c(Cl)c2)ncn1
- IC50 [7]: > 10000 nM

Compound: O=C(O)c1cc(-c2ccc(F)c(Cl)c2)ncn1
- logD [1]: 0.41

Compound: O=C(O)c1cc(-c2cc(Cl)cc(Cl)c2)ncn1
- logD [1]: 1.15

Compound: Cc1ccc(-c2cc(C(=O)O)ncn2)cc1Cl
- logD [1]: 0.8
- solubility [2]: > 1000 µg/mL
- Papp A→B [3]: 24 ×10⁻⁶ cm/s
- IC50 [8]: 4.1 nM
- IC50 [9]: 100 nM
- IC50 [10]: 6.2 nM
- Papp B→A [5]: 35.3 ×10⁻⁶ cm/s

Compound: O=C(O)c1cc(-c2ccc(C(F)(F)F)c(Cl)c2)ncn1
- logD [1]: 1.35

Compound: O=C(O)c1cc(-c2ccc(F)c(F)c2)ncn1
- logD [1]: -0.45
- solubility [2]: > 1000 µg/mL
- Papp A→B [3]: 13.6 ×10⁻⁶ cm/s
- IC50 [8]: 2 nM
- IC50 [9]: 86 nM
- IC50 [10]: 1.5 nM
- Papp B→A [5]: 26 ×10⁻⁶ cm/s

Compound: O=C(O)[C@H]1C[C@@H]1C(=O)c1ccc(Cl)c(Cl)c1
- IC50 [11]: 20 nM

Compound: O=C(O)c1cc(-c2ccc(Cl)c(F)c2)ncn1
- logD [1]: 0.4

Compound: O=C(O)c1cc(-c2ccc(Cl)c(Cl)c2)ncn1
- logD [1]: 1.12
- solubility [2]: 740 µg/mL (≈ 2.75 mM)
- Papp A→B [3]: 41.4 ×10⁻⁶ cm/s
- IC50 [8]: 3.2 nM
- IC50 [12]: 72 nM
- IC50 [9]: 105 nM
- IC50 [10]: 6 nM
- IC50 [7]: 0.6 nM
- Papp B→A [5]: 32.4 ×10⁻⁶ cm/s
- IC50 [13]: 33 nM

Compound: O=C(O)c1cc(-c2cccc(F)c2)ncn1
- logD [1]: -0.8

Compound: O=C(O)c1cc(-c2ccc(Cl)cc2F)ncn1
- logD [1]: 0.44

Compound: COc1cc(-c2cc(C(=O)O)ncn2)ccc1Cl
- logD [1]: 0.59

Compound: Cn1nnc(-c2cc(-c3ccc(Cl)c(Cl)c3)ncn2)n1
- IC50 [7]: > 10000 nM

Compound: O=C(O)c1cc(-c2cccc(Cl)c2F)ncn1
- logD [1]: -0.34

Compound: O=C(O)c1cc(-c2ccc(OC3CCCCC3)c(Cl)c2)ncn1
- CLH (Liver): < 0.02
- solubility [2]: 500 µg/mL (≈ 1.5 mM)
- CLH (Liver microsome [4]): < 0.02
- CLH (Liver microsome [6]): < 0.02

Compound: O=C(O)c1cc(-c2ccccc2)ncn1
- logD [1]: -0.98

Compound: Cc1cccc(-c2cc(C(=O)O)ncn2)c1
- logD [1]: -0.19

Compound: Clc1ccc(-c2cc(-n3cccn3)ncn2)cc1Cl
- IC50 [7]: > 10000 nM

Compound: O=C(O)c1cc(-c2ccc(OC3CCC3)c(Cl)c2)ncn1
- CLH (Liver): < 0.02
- logD [1]: 1.19
- solubility [2]: > 1000 µg/mL
- CLH (Liver microsome [4]): < 0.02
- CLH (Liver microsome [6]): < 0.02

Compound: O=C(O)c1cc(-c2ccc(Cl)cc2)ncn1
- logD [1]: -0.11

Compound: O=C(O)c1cc(-c2ccc(OC3CCCC3)c(Cl)c2)ncn1
- CLH (Liver): < 0.02
- logD [1]: 2.18
- solubility [2]: > 1000 µg/mL
- Papp A→B [3]: 20.5 ×10⁻⁶ cm/s
- CLH (Liver microsome [4]): < 0.02
- Papp B→A [5]: 16.7 ×10⁻⁶ cm/s
- CLH (Liver microsome [6]): < 0.02

Compound: Cc1ccc(-c2cc(C(=O)O)ncn2)cc1F
- logD [1]: -0.33

Compound: O=c1[nH]ccn1-c1cc(-c2ccc(Cl)c(Cl)c2)ncn1
- IC50 [7]: > 10000 nM

Compound: O=C(O)c1cc(-c2ccc(F)c(C(F)(F)F)c2)ncn1
- logD [1]: 0.45

Compound: O=C(O)c1cc(-c2ccc(OC3COC3)c(Cl)c2)ncn1
- CLH (Liver): < 0.02
- solubility [2]: > 1000 µg/mL
- CLH (Liver microsome [4]): < 0.02
- CLH (Liver microsome [6]): < 0.02

Compound: O=C(O)c1cc(-c2cccc(C(F)(F)F)c2)ncn1
- logD [1]: 0.36

Compound: Clc1ccc(-c2cc(-n3ccnc3)ncn2)cc1Cl
- IC50 [7]: > 10000 nM

Compound: COc1ccc(-c2cc(C(=O)O)ncn2)cc1Cl
- logD [1]: 0.28
- solubility [2]: > 1000 µg/mL
- Papp A→B [3]: 15.8 ×10⁻⁶ cm/s
- Papp B→A [5]: 31.3 ×10⁻⁶ cm/s

Compound: O=C(O)c1cc(-c2ccc(F)cc2F)ncn1
- logD [1]: -0.88

Compound: O=C(O)c1cc(-c2cc(Cl)c3occc3c2)ncn1
- CLH (Liver): < 0.02
- logD [1]: 0.85
- solubility [2]: 820 µg/mL (≈ 2.99 mM)
- Papp A→B [3]: 21.9 ×10⁻⁶ cm/s
- CLH (Liver microsome [4]): < 0.02
- Papp B→A [5]: 41 ×10⁻⁶ cm/s
- CLH (Liver microsome [6]): < 0.02

Compound: O=C(O)c1cc(-c2ccc(OC(F)(F)F)c(Cl)c2)ncn1
- CLH (Liver): < 0.02
- logD [1]: 1.77
- solubility [2]: > 1000 µg/mL
- Papp A→B [3]: 10.5 ×10⁻⁶ cm/s
- IC50 [8]: 17 nM
- IC50 [9]: > 1000 nM
- CLH (Liver microsome [4]): < 0.02
- Papp B→A [5]: 17.1 ×10⁻⁶ cm/s
- CLH (Liver microsome [6]): < 0.02

Compound: CS(=O)(=O)Nc1cc(-c2ccc(Cl)c(Cl)c2)ncn1
- IC50 [7]: > 10000 nM

Compound: O=C(Nc1cc(-c2ccc(Cl)c(Cl)c2)ncn1)c1ccccc1
- IC50 [7]: > 10000 nM

Compound: O=C(O)c1cc(-c2ccc(OCC3CC3)c(Cl)c2)ncn1
- CLH (Liver): < 0.02
- solubility [2]: > 1000 µg/mL
- CLH (Liver microsome [4]): < 0.02
- CLH (Liver microsome [6]): < 0.02

From ChEMBL document CHEMBL3407478, “Development of a series of aryl pyrimidine kynurenine monooxygenase inhibitors as potential therapeutic agents for the treatment of Huntington's disease” (J Med Chem, 2015)
